These results are taken from ChEMBL document CHEMBL1136108, “Benzoxazinones as PPARgamma agonists. part 1: SAR of three aromatic regions” (Bioorg Med Chem Lett, 2003).

A value given as a limit tells only on which side of the number the result lay.

Data set [1] addresses T1, Peroxisome proliferator-activated receptor gamma (Homo sapiens) (UniProt P37231).
T1 sequence (whole entry): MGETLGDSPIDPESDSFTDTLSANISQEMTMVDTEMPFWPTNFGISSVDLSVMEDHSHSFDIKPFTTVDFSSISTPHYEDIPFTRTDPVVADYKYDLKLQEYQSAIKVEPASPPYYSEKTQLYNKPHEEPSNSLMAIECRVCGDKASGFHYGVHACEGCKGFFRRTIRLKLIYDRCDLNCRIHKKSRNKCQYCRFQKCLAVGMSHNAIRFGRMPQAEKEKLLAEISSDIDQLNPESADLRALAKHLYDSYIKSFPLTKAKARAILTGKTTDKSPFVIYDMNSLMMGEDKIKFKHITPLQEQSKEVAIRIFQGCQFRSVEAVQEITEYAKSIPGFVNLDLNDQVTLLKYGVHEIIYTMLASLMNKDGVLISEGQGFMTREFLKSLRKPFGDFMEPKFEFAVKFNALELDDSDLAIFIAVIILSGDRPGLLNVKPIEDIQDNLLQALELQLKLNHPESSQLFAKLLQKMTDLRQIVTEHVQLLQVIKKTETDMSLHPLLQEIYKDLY
In words: Functional potency was determined in pooled human preadipocytes by measurement of PPARg aP2 gene induction. The data set is classed as cell-based. The essentials: (§1)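 Pooled human preadipocytes treated with compound. Induction of the aP2 gene was quantified by a branched DNA technique. EC50 values are the mean of two experiments.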

Data set [2] concerns the target T1, Peroxisome proliferator-activated receptor gamma (Homo sapiens). In words: Agonist activity determined in peroxisome proliferator activated receptor gamma using PPAR gamma-Gal4 Luciferase cotransfection assay. The data set is classed as functional. The essentials: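 HEK293 cells grown in DMEM/F-12 with 10% FBS and glutamine, co-transfected (DMRIE-C) with PPARg-Gal4 receptor and Gal4-luciferase reporter DNA. Next day, medium switched to 5% charcoal-treated FBS; after 6 h cells seeded and incubated overnight at 37°C. Compound exposure 24 h at 37°C, 5% CO2; luciferase read by Steady-Glo. Values are the mean of two experiments.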

Data set [3] has the same target. In words: PPAR gamma mediated aP2 gene induction in pooled human preadipocytes. The format is functional, cell-based. The procedure, abridged: as §1
The nature of data set [4]: Half life period in human hepatic S9 fraction was determined. The data set is classed as ADME, subcellular. The conditions noted are these: liver S9 fraction.
A short description of data set [5]: Half life period in human liver microsome was determined. The format is ADME. The conditions noted are these: liver microsomes. In general terms: Microsomes from liver hold many membrane-bound enzymes, among them those of drug oxidation.
Data set [6] in a line: Half life period after administration (30 mg/kg) in rat. The data set is classed as ADME, organism-based. Conditions: in vivo.
The subject of data set [7] is Mus musculus. In words: Decrease in plasma glucose in db/db mice after 5 days of 30 mg/kg oral administration. The format is functional.
The subject of data set [8] is Rattus norvegicus. The experiment in a line: Area under curve (AUC0-24 h) after administration (30 mg/kg) in rat. The format is ADME, organism-based. On the set-up: dose 30 mg/kg, time < 24 hr. The conditions noted are these: in vivo.
The subject of data set [9] is Rattus norvegicus. The experiment in a line: Oral bioavailability after administration (30 mg/kg) in rat; good. The format is ADME, organism-based. The conditions noted are these: in vivo.

Consider `O=C(O)Cc1ccccc1OCCC1Oc2ccccc2N(Cc2ccc(F)c(F)c2)C1=O` (stereo not drawn), for which the Activity in data set [1] was 1.3 µM; in data set [2], 0.59 µM.

With `O=C(O)Cc1cccc(OCCC2Oc3ccccc3N(Cc3cccc(Cl)c3)C2=O)c1` (stereo not drawn), the Activity in [1] was over 10 µM; in data set [2] it was over 5 µM. The same compound had a Fold induction in [3] of 5.5.

Take `Cc1ccc(CN2C(=O)C(CCOc3ccccc3CC(=O)O)Oc3ccccc32)cc1` (stereo not drawn): the Activity came to 5 µM in data set [1] and 2 µM in data set [2].

In the case of `O=C(O)Cc1ccccc1OCCC1Oc2cc3ccccc3cc2N(Cc2ccc(Cl)cc2)C1=O` (stereo not drawn), the results for the Activity in data set [1] and in data set [2] were over 10 µM and over 5 µM, respectively.

Take `COc1ccc(CN2C(=O)C(CCOc3ccccc3CC(=O)O)Oc3ccccc32)cc1` (stereo not drawn): the Activity was 5.4 µM in data set [1] and 0.52 µM in data set [2].

As to `O=C(O)c1ccccc1OCCC1Oc2ccccc2N(Cc2ccc(Cl)cc2)C1=O` (stereo not drawn), the Activity in data set [1] is over 10 µM; in data set [2] it was over 5 µM.

For `O=C(O)Cc1ccccc1OCCC1Oc2ccccc2N(Cc2ccc(C(F)(F)F)cc2)C1=O` (stereo not drawn), the Activity in [1] amounted to 0.51 µM; in data set [2] it was 0.5 µM.

The compound `O=C(O)CCc1ccc(OCCC2Oc3ccccc3N(Cc3cccc(Cl)c3)C2=O)cc1` (stereo not drawn) came in with a Fold induction in data set [3] of 3.6.

As to `O=C(O)Cc1ccccc1OCCC1Oc2ccccc2N(Cc2ccccc2)C1=O` (stereo not drawn), the figures for the Activity in data set [1] and in [2] were 4.6 µM and over 5 µM, respectively.

On to `O=C(O)Cc1ccc(OCCC2Oc3ccccc3N(Cc3cccc(Cl)c3)C2=O)cc1` (stereo not drawn), for which the Fold induction in data set [3] amounted to 3.2.

Consider `COc1ccc2c(c1)N(Cc1ccc(Cl)cc1)C(=O)C(CCOc1ccccc1CC(=O)O)O2` (stereo not drawn), for which the results for the Activity in [1] and in data set [2] were 6 µM and 1.8 µM, respectively.

Consider `Cc1ccc2c(c1)OC(CCOc1ccccc1CC(=O)O)C(=O)N2Cc1ccc(Cl)cc1` (stereo not drawn), for which the Activity in [1] worked out at 4.2 µM; in [2], 2.1 µM.

As for `O=C(O)Cc1ccccc1OCCC1Oc2ccccc2N(Cc2ccc(Cl)c(Cl)c2)C1=O` (stereo not drawn), the Activity in [1] is 2.6 µM; in data set [2], 0.96 µM.

Take `O=C(O)Cc1ccccc1OCCC1Oc2ccccc2N(CCc2ccc(Cl)c(Cl)c2)C1=O` (stereo not drawn): the Activity in [1] was over 10 µM; in [2], over 5 µM.

As for `O=C(O)Cc1ccccc1OCCC1Oc2ccccc2N(Cc2ccc(F)cc2)C1=O` (stereo not drawn), the Activity in data set [1] worked out at 3.2 µM; in [2], 1.1 µM.

For `O=C(O)Cc1ccccc1OCCC1Oc2ccccc2N(Cc2cccc(Cl)c2)C1=O` (stereo not drawn), the values for the Activity in data set [1] and in data set [2] were 2.4 µM and 1.9 µM, respectively. In addition, in [3], the Fold induction was 6.2.

As for `O=C(O)CCc1ccccc1OCCC1Oc2ccccc2N(Cc2ccc(Cl)cc2)C1=O` (stereo not drawn), the Activity was over 10 µM in [1] and over 5 µM in data set [2].

Regarding `O=C(O)Cc1cccc(OCCC2Oc3ccccc3N(Cc3ccc(Cl)cc3)C2=O)c1` (stereo not drawn), the Activity in data set [1] was over 10 µM; in data set [2], over 5 µM.

As for `O=C(O)Cc1ccccc1OCCC1Oc2ccc(C(=O)O)cc2N(Cc2ccc(Cl)cc2)C1=O` (stereo not drawn), the Activity was over 10 µM in data set [1] and over 5 µM in data set [2].

Compound `CN(CCOc1ccc(CC2SC(=O)NC2=O)cc1)c1ccccn1` (stereo not drawn) yielded an Activity in data set [1] of 0.12 µM.

For the compound `O=C(O)Cc1ccccc1OCCC1Oc2ccccc2N(c2ccc(Cl)c(Cl)c2)C1=O` (stereo not drawn), the figures for the Activity in data set [1] and in data set [2] were 5.9 µM and 0.57 µM, respectively.

Turning to `O=C(O)Cc1ccccc1OCCC1Oc2ccccc2N(Cc2ccc3c(c2)OCO3)C1=O` (stereo not drawn), the Activity was determined as 4.4 µM in [1] and 1.1 µM in data set [2].

Take `O=C(O)Cc1ccccc1OCCC1Oc2ccccc2N(Cc2ccc(Cl)cc2)C1=O` (stereo not drawn): the half-life was over 0.833 h in data set [4], over 0.833 h in [5] and 20 h in data set [6]. For the same compound, the results for the Activity in data set [1] and in data set [2] were 2.1 µM and 1.3 µM, respectively. Also, the Glucose level in data set [7] was 27%. The compound further returned an AUC in data set [8] of 308 µM·h. The F entry in [9] is given as “Active”.

Consider `O=C(O)Cc1ccccc1OCCC1Oc2cc(F)ccc2N(Cc2ccc(Cl)cc2)C1=O` (stereo not drawn), for which the values for the Activity in [1] and in data set [2] were over 10 µM and over 5 µM, respectively.

As to `O=C(O)Cc1ccccc1OCCC1CN(Cc2ccc(Cl)c(Cl)c2)c2ccccc2O1` (stereo not drawn), the Activity was over 10 µM in [1] and over 5 µM in data set [2].

In turn, `O=C(O)CCc1cccc(OCCC2Oc3ccccc3N(Cc3cccc(Cl)c3)C2=O)c1` (stereo not drawn) gave a Fold induction in data set [3] of 5.6.

As to `CC(=O)c1ccc2c(c1)OC(CCOc1ccccc1CC(=O)O)C(=O)N2Cc1ccc(Cl)cc1` (stereo not drawn), the values for the Activity in [1] and in data set [2] were 6.2 µM and 1.8 µM, respectively.

In general, half-life refers to the time needed for the level to fall by half in the phase considered. Low readings indicate fast loss, high ones slow loss. The AUC is concentration integrated over time.
